Bioassay records deposited in PubChem BioAssay by several laboratories.
LYP act: LYP (human) phosphatase activation; Q9Y2R2; recombinant LYP, DiFMUP fluorescence; 0 = plate median, 100 = signal doubled; activation, % at 2 µM; 96,000 tested, 0.11% active; AID 697;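 active means activation at 2 µM above a set limit, the mean plus 5 SD, cut at about 37% in these data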
PLK1 inh: PLK1 (human) kinase inhibition; recombinant PLK1 kinase, TR-FRET peptide phosphorylation; 97,000 tested, 0.53% active; inhibition, % at 10 µM;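 active means inhibition of 50% or more in the single-concentration screen; inactive means inhibition below 50%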;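 further: 0% = DMSO max control and 100% = H-89 dihydrochloride min control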
Target sequence (P53350 whole entry, looked up): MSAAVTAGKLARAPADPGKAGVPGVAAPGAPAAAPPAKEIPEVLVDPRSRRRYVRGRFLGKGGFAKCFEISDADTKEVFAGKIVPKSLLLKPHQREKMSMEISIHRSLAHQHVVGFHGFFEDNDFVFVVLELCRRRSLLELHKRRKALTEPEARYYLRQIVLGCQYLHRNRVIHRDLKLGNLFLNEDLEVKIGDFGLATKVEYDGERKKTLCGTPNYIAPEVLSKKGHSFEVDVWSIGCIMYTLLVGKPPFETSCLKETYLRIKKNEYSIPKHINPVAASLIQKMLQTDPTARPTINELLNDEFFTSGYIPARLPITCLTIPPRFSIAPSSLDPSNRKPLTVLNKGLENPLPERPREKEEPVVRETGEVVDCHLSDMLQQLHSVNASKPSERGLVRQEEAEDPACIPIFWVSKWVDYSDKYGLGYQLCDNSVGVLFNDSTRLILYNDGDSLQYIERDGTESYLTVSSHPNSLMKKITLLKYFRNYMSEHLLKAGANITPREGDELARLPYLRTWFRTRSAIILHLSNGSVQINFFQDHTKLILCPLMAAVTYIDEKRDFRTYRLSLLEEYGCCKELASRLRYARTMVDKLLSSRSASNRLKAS
PTPN22 inh 2: inhibitors of human LYP (PTPN22) phosphatase. inhibition, % at 2 µM. recombinant LYP catalytic domain, DiFMUP fluorescence. AID 640. 96,000 tested, 0.21% active;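 active means inhibition at 2 µM at or above a set limit, the screen mean plus 3 SD, cut at about 24% in these data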;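 further: 0% = DMSO with enzyme and 100% = enzyme fully blocked by orthovanadate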
Rev-RRE block: HIV Rev-RRE protein-RNA interaction inhibition. Rev peptide-RRE RNA binding, FRET. 97,000 tested, 0.79% active. inhibition, % at 8 µM. P05866;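 active means inhibition above the screen-wide mean plus 3 SD, cut at about 35% in these data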;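 further: 0% = median DMSO wells and 100% = median Neomycin B control wells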
Target sequence (P05866 whole entry, looked up): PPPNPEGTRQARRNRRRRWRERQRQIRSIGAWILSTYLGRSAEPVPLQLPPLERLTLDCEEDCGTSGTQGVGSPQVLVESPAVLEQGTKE
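Test system – labelled RRE RNA duplex and labelled Rev peptide · Signal – fluorescein-to-Cy5 FRET, 480 nm excitation · Evaluation – % inhibition of FRET ratio versus controls · Benchmarks – DMSO low control, neomycin B high control · Incubation – 5 min RNA-compound premix plus 15 min binding step, 25 °C · Medium – HEPES pH 7.5 salt buffer with EDTA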
PLK1 PBD inh: inhibitors of human Plk1 polo box domain binding. P53350. Plk1 PBD phosphopeptide binding, fluorescence polarization. inhibition, %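 (tested at about 20 µM)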. 97,000 tested, 0.13% active. AID 693; in the data active means inhibition above about 34%, passing the limit was not always enough
EphB4 ephrin blk: blocks human EphB4 binding to ephrin-B2. P54760. EphB4 LBD / TNYL-RAW-Alexa532 peptide, fluorescence polarization. inhibition, % at 7 µM. 97,000 tested, 0.15% active;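 active means inhibition above the screen-wide mean inhibition plus 3 SD, cut at about 15% in these data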;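 further: 0% = DMSO wells and 100% = excess unlabeled TNYL-RAW peptide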
Numbers without * were called inactive; [ ] = dose if it differs, or a comment. Rows were chosen to be rich in hits. Some 2% of all compounds tested hit in one or more screens of this group.

COc1ccc(Cn2nnnc2C(c2cc3ccc(OC)cc3[nH]c2=O)N2CCC(C)CC2)cc1 (stereo not given) was read as LYP act 0.6, PLK1 inh 9.2, PTPN22 inh 2 0.8, Rev-RRE block 28.7, PLK1 PBD inh -16.0 and EphB4 ephrin blk 16.4*.
For O=S(=O)(Nc1nc2ccccc2nc1N1CCN(c2ccccn2)CC1)c1ccc(Cl)cc1 the results were LYP act -10.5, PLK1 inh -10.9, PTPN22 inh 2 3.6, Rev-RRE block 36.5*, PLK1 PBD inh 4.8 and EphB4 ephrin blk 3.5.
CC1(C(=O)NC2CCCCCCC2)CCC(=O)N1Cc1cccs1 (stereo not given) was read as LYP act -4.4, PLK1 inh -9.7, PTPN22 inh 2 2.8, Rev-RRE block 1.4, PLK1 PBD inh 15.7 and EphB4 ephrin blk 1.9.
`CCNC(=S)N/N=C1\C(=O)c2cccc3cccc1c23` gave LYP act -11.1, PLK1 inh -8.5, PTPN22 inh 2 9.8, Rev-RRE block 0.0, PLK1 PBD inh 1.2 and EphB4 ephrin blk 1.9.
`Cc1nc(=O)c(-c2ccccc2)c(C)n1CCCCCC(=O)O` gave LYP act 7.0, PLK1 inh -1.2, PTPN22 inh 2 -3.5, Rev-RRE block 11.5, PLK1 PBD inh -2.0 and EphB4 ephrin blk 12.9.
For Cc1ccc(N2C(=O)c3cccc4c(N5CCN(C)CC5)ccc(c34)C2=O)c2cccnc12 the results were LYP act 6.0, PLK1 inh -21.1, PTPN22 inh 2 -11.5, Rev-RRE block 110.1*[fluorescence artefact?], PLK1 PBD inh 2.8 and EphB4 ephrin blk 2.4.
`COc1ccc(C(=O)c2ccc(OC)c(OC)c2)cc1` gave LYP act 2.2, PLK1 inh 0.1, PTPN22 inh 2 -1.7, Rev-RRE block 10.5, PLK1 PBD inh -16.8 and EphB4 ephrin blk 5.3.
CCCCNS(=O)(=O)c1ccc(NS(=O)(=O)c2c(C)cc(C)cc2C)cc1 was read as LYP act -28.9, PLK1 inh 5.9, PTPN22 inh 2 28.2*, Rev-RRE block 11.9, PLK1 PBD inh -16.1 and EphB4 ephrin blk 6.5.
For O=C(c1ccc(Cl)cc1)N1CCC(O)(CSc2ccc(Cl)cc2Cl)CC1 the results were PLK1 inh -9.3, Rev-RRE block 7.7, PLK1 PBD inh 2.2 and EphB4 ephrin blk 0.4.
Screening Brc1ccc2[nH]ncc2c1 returned LYP act 2.8, PLK1 inh 50.7*, PTPN22 inh 2 -7.2, Rev-RRE block 1.0, PLK1 PBD inh -6.2 and EphB4 ephrin blk -6.6.
c1ccc(CSc2nnc(-c3ccco3)n2Cc2ccco2)cc1 was read as LYP act -4.1, PLK1 inh -3.1, PTPN22 inh 2 2.0, Rev-RRE block 4.6, PLK1 PBD inh -18.5 and EphB4 ephrin blk -2.1.
For COc1ccc(-c2ccc3c(N)c(C(=O)c4ccc(OC)c(OC)c4)sc3n2)cc1 the results were LYP act -9.0, PLK1 inh -17.5, PTPN22 inh 2 7.8, Rev-RRE block 85.0*[fluorescence artefact?], PLK1 PBD inh -10.5 and EphB4 ephrin blk 5.1.
For O=C(N/N=C1/C(=O)c2cccc3cccc1c23)c1ccc(Cl)cc1 the results were LYP act -14.7, PLK1 inh -3.4, PTPN22 inh 2 17.1, Rev-RRE block 1.7, PLK1 PBD inh 13.9 and EphB4 ephrin blk 24.9*.
For Cc1csc(C(=O)O)c1-n1cccc1 the results were LYP act -8.8, PLK1 inh 54.5*, PTPN22 inh 2 10.2, Rev-RRE block 0.6, PLK1 PBD inh 28.7 and EphB4 ephrin blk -6.1.
Screening CC1=C(C#N)C(=O)OC(C)(C)C1 returned LYP act 0.4, PLK1 inh -11.0, PTPN22 inh 2 -3.0, Rev-RRE block 42.9*, PLK1 PBD inh -5.8 and EphB4 ephrin blk -1.3.
CCOc1ccc(Br)cc1C1C(C(=O)OC)=C(N)Oc2cc(N(C)C)ccc21 (stereo not given) was read as LYP act 0.5, PLK1 inh -4.6, PTPN22 inh 2 1.7, Rev-RRE block 38.4*, PLK1 PBD inh -1.8 and EphB4 ephrin blk 0.3.
Clc1cccc(Cl)c1COc1ccccn1 was read as LYP act 6.6, PLK1 inh -5.3, PTPN22 inh 2 -7.4, Rev-RRE block 8.4, PLK1 PBD inh -12.3 and EphB4 ephrin blk 5.5.
COc1cc2cc(C(c3nnnn3C3CCCC3)N3CCCCCC3)c(=O)[nH]c2cc1OC (stereo not given) was read as LYP act -1.3, PLK1 inh -15.6, PTPN22 inh 2 -0.4, Rev-RRE block 57.8*, PLK1 PBD inh -15.6 and EphB4 ephrin blk -0.4.
For COc1cccc(C2C=C(c3cccs3)Nc3ncnn32)c1OC (stereo not given) the results were LYP act 2.9, PLK1 inh 6.8, PTPN22 inh 2 -4.2, Rev-RRE block 18.9, PLK1 PBD inh -13.6 and EphB4 ephrin blk 2.7.
`COc1ccc2nc(NC(=O)C(NS(=O)(=O)c3cccc4nsnc34)C(C)C)sc2c1` (stereo not given) gave LYP act 7.2, PLK1 inh -15.8, PTPN22 inh 2 -8.1, Rev-RRE block 10.0, PLK1 PBD inh 11.0 and EphB4 ephrin blk 9.6.
COc1ccc(CNC(=O)C(C#N)c2nc3ccccc3nc2N2CCCC2)cc1 (stereo not given) was read as LYP act -4.0, PLK1 inh -4.8, PTPN22 inh 2 2.1, Rev-RRE block 35.9*, PLK1 PBD inh 16.1 and EphB4 ephrin blk 11.2.
Screening CCOc1cc(/C=C2\C(=O)N(c3nc(-c4ccc(Br)cc4)cs3)N=C2c2ccccc2)ccc1O returned LYP act -17.4, PLK1 inh -20.0, PTPN22 inh 2 18.7, Rev-RRE block 57.9*, PLK1 PBD inh 4.2 and EphB4 ephrin blk 6.2.
`Cc1ccnc(SCCn2c(N3CCCCC3)nc3c2c(=O)n(C)c(=O)n3C)n1` gave LYP act -10.0, PLK1 inh -6.1, PTPN22 inh 2 12.8, Rev-RRE block 6.5, PLK1 PBD inh 7.8 and EphB4 ephrin blk 19.6*.
O=C(COC(=O)c1cccnc1)c1ccc(Cl)cc1 was read as LYP act -3.5, PLK1 inh -2.1, PTPN22 inh 2 4.0, Rev-RRE block -0.9, PLK1 PBD inh 15.6 and EphB4 ephrin blk -2.4.
For COc1ccc(C(=O)c2sc3nc(-c4ccccc4)ccc3c2N)cc1OC the results were LYP act -23.4, PLK1 inh -21.7, PTPN22 inh 2 25.0*, Rev-RRE block 96.6*[fluorescence artefact?], PLK1 PBD inh -21.3 and EphB4 ephrin blk -3.4.
For CCOC(=O)N1CCC2(CC1)C(C#N)=C(N)OC1=C2C(=O)CC(C)C1 (stereo not given) the results were LYP act 7.9, PLK1 inh -5.0, PTPN22 inh 2 -6.0, Rev-RRE block 0.5, PLK1 PBD inh -23.1 and EphB4 ephrin blk 3.6.
`C=CCn1c(NCCc2ccccc2)nc2c1c(=O)n(C)c(=O)n2C` gave LYP act -11.6, PLK1 inh -5.0, PTPN22 inh 2 14.3, Rev-RRE block 5.4, PLK1 PBD inh 18.7 and EphB4 ephrin blk 15.6*.
